Assay results taken from ChEMBL document CHEMBL3399918, “In vitro radical scavenging and cytotoxic activities of novel hybrid selenocarbamates” (Bioorg Med Chem, 2015).

Columns and labels:
MCF7 = assay: Cytotoxicity against human MCF7 cells after 72 hrs by MTT assay; assay type: functional; conditions: MCF7, 72 h; for CC50: read-out: LC50 (the source's name)
Method in brief: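 MCF-7 cells grown in EMEM with 10% foetal calf serum, 2 mM L-glutamine, 100 units/mL penicillin, 100 µg/mL streptomycin. Exposed to five concentrations between 0.01 and 100 μM for 72 h, 37 °C, humidified 5% CO2; MTT read-out. GI50, TGI, LC50 relative to untreated controls; ≥3 independent experiments in quadruplicate.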

HT-29 = assay: Cytotoxicity against human HT-29 cells after 72 hrs by MTT assay; assay type: functional; conditions: HT-29, 72 h
Method in brief: (§1)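 CCRF-CEM, HT-29, PC-3 and HTB-54 cells grown in RPMI 1640 with 10% foetal calf serum, 2 mM L-glutamine, penicillin/streptomycin, 10 mM HEPES (pH 7.4). Five concentrations, 0.01–100 μM, 72 h at 37 °C, 5% CO2; MTT read-out. GI50, TGI and LC50 versus untreated controls; at least 3 independent experiments in quadruplicate.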

CCRF-CEM = assay: Cytotoxicity against human CCRF-CEM cells after 72 hrs by MTT assay; assay type: functional; method in brief: as §1
[1] = Cytotoxicity against human PC3 cells after 72 hrs by MTT assay; assay type: functional; conditions: PC-3, 72 h; method in brief: as §1
[2] = Cytotoxicity against human HTB-54 cells after 72 hrs by MTT assay; assay type: functional; conditions: HTB-54, 72 h; for CC50: read-out: LC50 (the source's name); method in brief: as §1
[3] = Cytotoxicity against human 184B5 cells after 72 hrs by MTT assay; assay type: cell-based; conditions: for GI50 at 72 h: 184B5 cells; for LC50 / TGI: 184b5, 72 h
Method in brief: (§2)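 Non-malignant lines: 184B5 (normal breast) in Hams F-12/DMEM (50:50) with published supplements; BEAS-2B (bronchial epithelium) in Hams F-12/DMEM (50:50) with 10% foetal calf serum, 2 mM L-glutamine, penicillin/streptomycin. Compounds at five concentrations, 0.01–100 μM, 72 h, 37 °C, 5% CO2; MTT read-out. GI50, TGI, LC50 relative to untreated controls; ≥3 independent experiments in quadruplicate.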

[4] = Cytotoxicity against human BEAS2B cells after 72 hrs by MTT assay; assay type: cell-based, BEAS-2B; conditions: for GI50 at 72 h: BEAS2B cells; for LC50 / TGI: beas-2b, 72 h; method in brief: as §2
[5] = Antioxidant activity assessed as DPPH radical scavenging activity at 0.5 mg/ml after 180 mins; assay type: physicochemical; conditions: 3 h
Method in brief: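 Compounds in absolute ethanol, serially diluted from 1 mg/mL, mixed 1:1 with […] in ethanol. Final range 0.016–0.5 mg/mL, 6 concentrations. Incubated at 37 °C in the dark, with decolourisation followed at 517 nm at several time intervals. % scavenged = (A vehicle control − A sample)/A control × 100. Quadruplicate; mean ± SD.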

[6] = Antioxidant activity assessed as ABTS radical scavenging activity by measuring Trolox equivalent antioxidant capacity after 6 mins; assay type: physicochemical; conditions: 0.1 h
Method in brief: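 ABTS dissolved in deionized water at 1 mg/mL, oxidised to radical cation with potassium persulfate (2.45 mM final), kept overnight at room temperature in dark, then diluted with 50% ethanol to A741 = 0.700 ± 0.02. Compound (1 mg/mL ethanol stock) added 1:10 (0.1 mg/mL); A741 decrease read after 6 min against 50% ethanol blank. Trolox positive control; quadruplicate; TEAC from calibration curve.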

| Structure (SMILES) | GI50 (MCF7) [µM] | TGI (MCF7) [µM] | CC50 (MCF7) [µM] | GI50 (HT-29) [µM] | LC50 (HT-29) [µM] | TGI (HT-29) [µM] | GI50 (CCRF-CEM) [µM] | LC50 (CCRF-CEM) [µM] | TGI (CCRF-CEM) [µM] | GI50 [1] [µM] | LC50 (concentration causing 50% net cell kill) [1] [µM] | TGI [1] [µM] | GI50 [2] [µM] | TGI [2] [µM] | CC50 [2] [µM] | GI50 at 72 h [3] [µM] | LC50 [3] [µM] | TGI [3] [µM] | GI50 at 72 h [4] [µM] | LC50 [4] [µM] | further results |
| --- | --- | --- | --- | --- | --- | --- | --- | --- | --- | --- | --- | --- | --- | --- | --- | --- | --- | --- | --- | --- | --- |
| Cc1ccc(OC(=O)Nc2ccc([Se][Se]c3ccc(NC(=O)Oc4ccc(C)cc4)cc3)cc2)cc1 | 6.9 | 37.7 | 74 | 7.9 | 70.9 | 39.4 | 21.4 | 75.6 | 48.5 | 4.4 | 64.8 | 28.2 | 24.9 | 57 | 89.1 | 3.5 | 37.2 | 7.6 | 0.7 | 61.8 | TGI [4]: 19.2 µM; inhibition (INH) [5]: > 50% |
| O=C(Nc1ccc([Se][Se]c2ccc(NC(=O)OCC3c4ccccc4-c4ccccc43)cc2)cc1)OCC1c2ccccc2-c2ccccc21 | 22.6 | 52.9 | 83.3 | 17.8 | 80.3 | 49 | 14.9 | 71.4 | 43.2 | 9.2 | 70.3 | 38.8 | 36.8 | 60.5 | 84.3 | 6.5 | 59.4 | 19.7 | 7.1 | 64.1 | TGI [4]: 27.9 µM; Activity [6]: 0.93 µg/µL |
| N#C[Se]c1ccc(NC(=O)OCc2ccc([N+](=O)[O-])cc2)cc1 | 11.8 | 40.7 | 69.5 | 22.4 | 71.9 | 47.1 | 9.3 | 68.8 | 38.3 | 9 | 67.6 | 36.5 | 22.9 | 47.6 | 72.4 | 6 | 58.5 | 18 | 7.7 | 65.8 | TGI [4]: 32.8 µM; Activity [6]: 9.66 µg/µL |
| CCCCCCOC(=O)Nc1ccc([Se]C#N)cc1 | 6.6 | 30.5 | 63.9 | 10.7 | 69.9 | 40.3 | 19.7 | 72.7 | 46.2 | 17.3 | 72 | 44.6 | 23.6 | 48.5 | 73 | 4.6 | 60.1 | 20 | 2.8 | 68 | TGI [4]: 35.9 µM; inhibition (INH) [5]: > 25% |
| COc1ccc(OC(=O)Nc2ccc([Se]C#N)cc2)cc1 | 22.4 | 48.2 | 74.1 | 13.6 | 69.6 | 41.5 | 13 | 70 | 41.5 | 7.5 | 71.6 | 44.6 | 23.7 | 48.5 | 73.3 | 4.5 | 59.6 | 19.2 | 25.2 | 71.6 | TGI [4]: 48.4 µM; Activity [6]: 2.58 µg/µL |
| O=C(Nc1ccc([Se][Se]c2ccc(NC(=O)Oc3ccccc3)cc2)cc1)Oc1ccccc1 | 8 | 36.7 | 69 | 13 | 70.2 | 41.6 | 22.4 | 73.7 | 48.1 | 5.3 | 62.9 | 27.2 | 22.7 | 56.2 | 89.8 | 4.5 | 48.9 | 9 | 1.4 | 50.7 | TGI [4]: 8.6 µM; inhibition (INH) [5]: 66.9% |
| CCCCCCOC(=O)Nc1ccc([Se][Se]c2ccc(NC(=O)OCCCCCC)cc2)cc1 | 15.8 | 52.9 | 89.9 | 11 | 74.2 | 42.6 | 6.2 | 67.3 | 34.4 | 0.6 | 66.7 | 25.7 | 31 | 54.3 | 77.2 | 4.6 | 53.4 | 9.8 | 0.01 | 51.8 | TGI [4]: 6.9 µM; inhibition (INH) [5]: < 16% |
| CCCOC(=O)Nc1ccc([Se]C#N)cc1 | 8 | 34.4 | 67.5 | 28.4 | 75.4 | 51.9 | 9.3 | 68.8 | 38.4 | 21.1 | 73.8 | 47.4 | 28.9 | 51.9 | 74.9 | 3.7 | 50.9 | 9.1 | 19.2 | 73.5 | TGI [4]: 46.3 µM; Activity [6]: 6.27 µg/µL |
